# A selection: hits, their analogues and other compounds. The true share with any hit is near 1.8%.
# Tb MetRS inh = Trypanosoma brucei MetRS inhibition; purified T. brucei MetRS, ATP depletion, Kinase-Glo luminescence; inhibition, % at 11.9 µM; 360,000 tested, 0.4% active; AID 624268;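 active = inhibition above a per-plate cutoff of the control wells' mean inhibition plus 3 SD, cut at about 5.5% in these data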;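 note: 0% = DMSO wells median and 100% = median of wells with control inhibitor compound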
#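 Measured by: Kinase-Glo luciferase luminescence reporting remaining unconsumed ATP. Material: purified T. brucei MetRS enzyme. Doses: 11.9 µM compound single dose, 0.9% DMSO. Medium: HEPES buffer containing pyrophosphatase, BSA, spermine, DTT. Times: 15 min preincubation, 2 h reaction, all 25 °C. Reagent: methionine, ATP and bulk E. coli tRNA.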
# SKN-1 inh = inhibitors of C. elegans SKN-1; C. elegans VP596 Pgst-4::GFP/RFP ratio, acrylamide-induced, 24 h; inhibition, % at 21.8 µM; 360,000 tested, 0.49% active;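 active = interference check ratio from 0.5 to 1.5 plus GFP to RFP signal ratio inhibition reaching or exceeding a fixed threshold, cut at about 30% in these data, passing the limit was not always enough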
# hiPSC survival = enhancers of human iPSC single-cell survival; hiPSC single-cell survival, ATPlite luminescence; 100% = ROCK inhibitor wells, 0% = DMSO; survival enhancement, % at 20 µM; 360,000 tested, 0.044% active; in the data active = survival enhancement above about 18%;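 note: cells exposed to compounds for 16 hours before the ATP read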
# PREPL inhibitor = human PREPL enzyme inhibition; Q4J6C6; recombinant PREPL, fluorescence polarization activity-based probe; inhibition, % at 5.96 µM; 320,000 tested, 0.68% active; in the data active = inhibition above about 43%;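 note: 0% = enzyme with DMSO and 100% = wells lacking enzyme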
# MT1-MMP act inh = MT1-MMP (human) activation inhibition. P50281. HT1080 RFP-PRO-GFP cells, GFP/RFP ratio fluorescence, overnight; percent of plate control window, DMSO zero. GFP/RFP ratio change, % at 20 µM. 360,000 tested, 0.061% active. AID 651647;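 active = GFP/RFP ratio change of at least 30% with cell ATP level not reduced by more than half and red fluorescence within 50% of control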
#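 Test system: HT1080 cells expressing an RFP-PRO-GFP fluorescent reporter construct / Compound dosing: single-point 20 µM compound, 1% DMSO / Schedule: cells overnight before dosing, compound overnight, 37 °C, 5% CO2 / Evaluation: GFP/RFP fluorescence ratio / Control set: DMSO and RFP-L50D-GFP cell wells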
# eLon inh = inhibitors of E. coli Lon protease; P0A9M0; purified E. coli Lon protease, fluorescence polarization; inhibition, % at 7.94 µM; 360,000 tested, 0.42% active; in the data active = inhibition above about 13%, passing the limit was not always enough;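 note: 0% = enzyme with probe and DMSO and 100% = no enzyme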
# Target sequence (P0A9M0 whole entry, looked up): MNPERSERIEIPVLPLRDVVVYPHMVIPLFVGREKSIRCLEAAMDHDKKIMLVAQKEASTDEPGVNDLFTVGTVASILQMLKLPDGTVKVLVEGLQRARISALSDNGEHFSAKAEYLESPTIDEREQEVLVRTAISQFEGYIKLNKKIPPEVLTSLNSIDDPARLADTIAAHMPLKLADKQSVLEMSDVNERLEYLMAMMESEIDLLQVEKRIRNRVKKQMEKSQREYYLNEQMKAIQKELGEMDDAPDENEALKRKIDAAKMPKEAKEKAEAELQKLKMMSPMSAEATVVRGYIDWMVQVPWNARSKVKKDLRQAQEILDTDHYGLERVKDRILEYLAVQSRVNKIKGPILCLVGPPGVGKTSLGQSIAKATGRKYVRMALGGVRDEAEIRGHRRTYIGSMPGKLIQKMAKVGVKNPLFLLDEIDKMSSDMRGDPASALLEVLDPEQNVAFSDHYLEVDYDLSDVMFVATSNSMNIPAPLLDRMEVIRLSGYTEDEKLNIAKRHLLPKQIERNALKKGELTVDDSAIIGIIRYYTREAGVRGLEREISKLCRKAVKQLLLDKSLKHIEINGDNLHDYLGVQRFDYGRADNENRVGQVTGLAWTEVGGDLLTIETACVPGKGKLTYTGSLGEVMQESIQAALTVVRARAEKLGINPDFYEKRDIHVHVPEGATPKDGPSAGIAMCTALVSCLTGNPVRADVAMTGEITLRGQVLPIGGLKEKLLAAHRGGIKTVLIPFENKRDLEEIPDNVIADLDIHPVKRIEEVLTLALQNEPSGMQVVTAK
# TbMetRS confirm = Trypanosoma brucei MetRS inhibition confirmed; shares compounds with Tb MetRS inh; T. brucei MetRS enzyme, luminescence (ATP depletion); inhibition, % at 11.9 µM; 1,400 tested, 93% active; AID 624412; in the data active = inhibition above about 7%
# Jurkat cytotox = counter-screen for T. brucei MetRS inhibitors: Jurkat cell cytotoxicity. shares compounds with Tb MetRS inh. Jurkat cells viability, ATP luminescence. inhibition, % at 8.3 µM. 1,400 tested, 12% active. AID 624413; in the data active = inhibition above about 15%;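 note: 0% = vehicle and 100% = reference inhibitor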
# Tb MetRS inh FP = orthogonal test for Trypanosoma brucei MetRS inhibitors. shares compounds with Tb MetRS inh. AID 651607. 1,400 tested, 44% active. purified T. brucei MetRS, fluorescence polarization. inhibition, % at 11.9 µM; in the data active = inhibition above about 17%;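 note: 0% = vehicle wells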
# Numbers without * were called inactive; i = inactive; x = not tested or not shown.
SMILES,Tb MetRS inh,SKN-1 inh,hiPSC survival,PREPL inhibitor,MT1-MMP act inh,eLon inh,TbMetRS confirm,Jurkat cytotox,Tb MetRS inh FP
CCN(CC(=O)NCc1ccc(Cl)cc1)C(=O)CCc1ccccc1O,37*,-7,0,-10,2,-1,67*,3,33*
Cc1cc(OCc2cc(C(=O)N(C)CCCN3CCOCC3)no2)cc(C)c1Cl,-1,-7,-1,-7,10,3,x,x,x
Cc1ccccc1Nc1nc(N)nc(COC(=O)[C@@H](NC(=O)c2c(F)cccc2F)C(C)C)n1,0,9,4,-16,-4,-14,x,x,x
COc1ccc(S(=O)(=O)Nc2ccccc2Cl)cc1NC(C)=O,0,1,5,7,1,5,x,x,x
Cc1ccc(NC(=O)CN(C)C(=O)Cc2ccc(Cl)cc2Cl)cc1,54*,2,0,2,5,3,67*,-2,42*
CCN(C(=O)CSc1nnc(-c2c[nH]c3ccccc23)o1)C1CCS(=O)(=O)C1 (centres undefined),7.3*,0,0,7,2,-4,13*,-4,12
CCc1cc(=O)oc2cc(C)cc(OCC(=O)NC(Cc3c[nH]c4ccc(O)cc34)C(=O)O)c12 (centres undefined),6.6*,-7,0,3,-1,-3,9.7*,7,4
Brc1ccc2ncc3ccccc3c2c1,0,26,5,x,-12,-3,x,x,x
FC(F)Oc1ccc(NC(=S)NCc2nc3ccccc3[nH]2)cc1,55*,-16,0,-6,4,2,65*,9,40*
CC(=O)OC[C@H]1O[C@@H](O[C@H]2C[C@]3(C)C(C[C@@H](O)C4C([C@]5(C)CC[C@@H](C(C)(C)O)O5)CC[C@]43C)[C@@]3(C)CC[C@H](O)C(C)(C)C23)[C@H](O[C@@H]2O[C@@H](C)[C@H](O)[C@@H](O)[C@H]2O)[C@@H](O)[C@@H]1O (some centres undefined),0,9,-2,10,-2,-8,x,x,x
CO[C@@H]1CN(C)C(=O)c2cc(NC(=O)Nc3cc(F)ccc3F)ccc2OC[C@H](C)N(C(=O)c2cnccn2)C[C@@H]1C,6.2*,8,x,x,-1,x,14*,0,1
COc1ccccc1Cn1c(/C=C/c2ccccc2)nc2ccccc21,-1,9,-3,10,-13,10,x,x,x
O=C(O)CCCC(=O)Nc1cccc(-c2nc3ccccc3[nH]2)c1,0,-17,-2,-4,6,-1,x,x,x
CCCCc1n[nH]c(=S)n1Cc1ccc(C)cc1,-1,0,-1,10,-1,-8,x,x,x
CCN1C(=O)C(CC(=O)Nc2ccc(OC)cc2)N(CCc2ccccc2)C1=S (centres undefined),43*,-3,-1,19,4,0,40*,1,25*
OC1(c2cccc(C(F)(F)F)c2)CCN(c2ncnc3c2[nH]c2ccc(F)cc23)CC1,12*,6,-1,x,-2,3,24*,34*,13
O=C(CSc1nc2ncc(Cl)cc2[nH]1)NC1CCS(=O)(=O)C1 (centres undefined),6.2*,-1,0,14,1,6,22*,-7,5
Oc1ccc2oc3c(c2c1C=NCc1ccncc1)CCCC3,-1,12,2,8,-17,21,x,x,x
O=C(c1ccc(Cl)cc1)c1c[nH]c(C(=O)NNc2cccc(Cl)n2)c1,22*,-6,0,5,-3,4,28*,-7,14
O=C(NCc1nc2ccccc2[nH]1)C1=C[C@H](c2ccc(Br)cc2)C[C@H](OCc2ccc(CO)cc2)O1,66*,-6,1,23,3,3,98*,-3,75*
COC(=O)c1ccc(OCC(O)CN2C(=O)c3ccccc3S2(=O)=O)cc1 (centres undefined),0,7,1,-3,-1,-4,x,x,x
Cc1cccc(NC(=S)NNC(=O)CC(C)O)c1C (centres undefined),-1,-26,4,12,2,13,x,x,x
COCCN(C(=O)COC(=O)c1c(-c2ccccc2)noc1C)c1c(N)n(Cc2ccccc2)c(=O)[nH]c1=O,0,4,0,7,-5,-6,x,x,x
CCN(CC)S(=O)(=O)c1ccc(NC(=O)Cc2cccs2)cc1,0,8,-1,8,0,-13,x,x,x
CN1CCS/C1=C/C=C1\SC(=S)N(CC(=O)O)C1=O,0,-10,-4,-10,-95,i,x,x,x
SMILES,Tb MetRS inh,SKN-1 inh,hiPSC survival,PREPL inhibitor,MT1-MMP act inh,eLon inh,TbMetRS confirm,Jurkat cytotox,Tb MetRS inh FP
Cc1cc(Br)cc(Br)c1OCC(=O)NNC(=O)Nc1ccccc1,7.5*,-10,-1,-13,4,-6,45*,-6,30*
Oc1[nH]c(=S)sc1C=C1N=c2ccccc2=N1,6.5*,17,0,0,6,-13,15*,5,6
O=C(COC(=O)CCCOc1ccc(Cl)cc1Cl)Nc1cccc(Cl)c1,31*,-3,6,-31,1,5,45*,1,49*
COc1cc(/C=C(\C#N)c2nc3ccc(C)cc3[nH]2)cc([N+](=O)[O-])c1O,0,1,1,x,24,-8,x,x,x
CCO[C@H]1OC(C(=O)NCc2nc3ccccc3[nH]2)=C[C@@H](c2ccc(Br)cc2)[C@@H]1CCCO,38*,23,-3,-22,6,0,80*,-3,57*
COc1ccc(N2CCN(C(=O)c3ccccc3Br)CC2)c([N+](=O)[O-])c1,14*,0,0,8,-3,-5,30*,2,18*
CC(C)(C)C(=O)CSc1nc2ncc(Br)cc2[nH]1,7.5*,-6,-2,10,-3,1,18*,-1,7
O=C(OCC(=O)c1c[nH]c2ccccc12)c1ccc(OC(F)F)cc1,12*,2,2,x,1,-3,31*,4,29*
COCC(=O)Nc1ccc2c(c1)[C@@H]1C[C@H](CC(=O)OC)O[C@@H](CO)[C@@H]1O2,-1,3,-2,x,2,1,x,x,x
Cc1cc(C)c(NC(=O)CSc2nc3ncc(Br)cc3[nH]2)c(C)c1,1,1,0,2,-5,4,x,x,x
O=S(=O)(c1ccccc1F)N1CCN(Cc2nc3ccccc3[nH]2)CC1,2,2,1,-9,2,-15,x,x,x
O=C(CSc1nc2ccccc2[nH]1)Nc1ccc(F)c(F)c1,36*,7,0,-4,4,-1,51*,0,26*
O=C(COc1coc(CN2CCc3ccccc32)cc1=O)NCCc1ccccc1,0,14,0,18,3,3,x,x,x
O=C1C(Nc2ccc(O)cc2)=C/C(=N/S(=O)(=O)c2cccs2)c2ccccc21,6.2*,11,-5,x,-13,5,9.8*,94*,10
